# Assay results of several laboratories.
# Each line is one published result; the experiments were not run side by side.
# Target: Tyrosine-protein kinase receptor UFO (AXL, Homo sapiens, UniProt P30530)
# Residues used in one study (P30530 26-894): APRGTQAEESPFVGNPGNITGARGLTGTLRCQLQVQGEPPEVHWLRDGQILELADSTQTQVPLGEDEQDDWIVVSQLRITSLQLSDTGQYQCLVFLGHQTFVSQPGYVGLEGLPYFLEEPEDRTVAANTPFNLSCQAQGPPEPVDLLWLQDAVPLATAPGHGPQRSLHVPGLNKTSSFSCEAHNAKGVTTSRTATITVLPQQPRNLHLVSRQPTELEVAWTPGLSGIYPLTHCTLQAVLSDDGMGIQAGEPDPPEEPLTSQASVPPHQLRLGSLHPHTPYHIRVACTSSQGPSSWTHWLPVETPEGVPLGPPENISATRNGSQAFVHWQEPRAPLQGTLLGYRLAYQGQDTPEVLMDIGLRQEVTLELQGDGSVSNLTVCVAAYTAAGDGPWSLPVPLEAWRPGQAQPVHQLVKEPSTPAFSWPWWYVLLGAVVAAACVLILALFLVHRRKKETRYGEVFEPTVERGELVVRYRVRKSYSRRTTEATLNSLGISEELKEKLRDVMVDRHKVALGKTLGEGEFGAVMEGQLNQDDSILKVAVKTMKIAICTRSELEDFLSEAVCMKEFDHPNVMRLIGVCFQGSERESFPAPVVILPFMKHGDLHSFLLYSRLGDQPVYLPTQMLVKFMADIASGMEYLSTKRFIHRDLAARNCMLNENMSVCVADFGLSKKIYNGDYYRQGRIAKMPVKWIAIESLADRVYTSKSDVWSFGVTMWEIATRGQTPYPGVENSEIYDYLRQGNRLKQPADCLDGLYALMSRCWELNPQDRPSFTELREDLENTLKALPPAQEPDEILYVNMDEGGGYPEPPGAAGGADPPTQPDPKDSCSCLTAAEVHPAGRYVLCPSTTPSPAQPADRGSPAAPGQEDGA
read-out,method,concentration,remaining binding,Compound
binding,competition with immobilised ligand,50 nM,95%,C[C@@H]1CN(c2ccc3ncc(-c4ccc5[nH]nc(C6CC6)c5c4)n3n2)C[C@H](C)O1
binding,competition with immobilised ligand,1 µM,28%,O=C(c1ccc(Nc2ncc(Cl)c(-c3ccc(Cl)s3)n2)cc1)N1CCC(N2CCCC2)CC1
binding,,1 µM,75%,CN(CCCC(F)(F)F)c1nccc(-c2cnn3ncccc23)n1
binding,competition with immobilised ligand,1 µM,98%,CCN1CCN(Cc2ccc(C(=O)Nc3ccc(C)c(Oc4ccc5c(c4)CC(=O)N5)c3)cc2C(F)(F)F)CC1
binding,competition with immobilised ligand,1 µM,33%,O=C(c1ccc(Nc2nccc(-c3cc4ccccc4s3)n2)cc1)N1CCC(N2CCCC2)CC1
binding,,1 µM,100%,COc1ccnn2ncc(-c3ccnc(N(C)C)n3)c12
cell-free assay,competition with immobilised ligand,1 µM,84.2%,COc1cccc(CNC(=O)c2nc3scc(COCc4ccc(C(=O)O)cc4)c3c(=O)[nH]2)c1
binding,,1 µM,100%,CN(C)c1nccc(-c2cnn3ncccc23)n1
binding,competition with immobilised ligand,1 µM,68%,COc1cnc(Nc2cccc(S(N)(=O)=O)c2)nc1N1CCN(c2ccccc2)CC1
binding,,1 µM,86%,C[C@@H]1CCN(c2nccc(-c3cnn4ncccc34)n2)C1
binding,competition with immobilised ligand,10 µM,4%,c1cncc(-c2cccc(Nc3nccc(NC4CCCCC4)n3)c2)c1
cell-free assay,competition with immobilised ligand,0.1 µM,89%,CCOC(=O)c1cc2cc(-c3cc(C(=O)NCc4ccc(C(=O)O)cc4)nn3C)ccc2[nH]1
binding,competition with immobilised ligand,1 µM,100%,O=C(Nc1c[nH]nc1C(=O)NC1CCNCC1)c1cc(F)cc(F)c1
binding,competition with immobilised ligand,1 µM,87%,Nc1ncc2c(n1)-c1c([nH]c3ccc(C#CC4CC4)cc13)CCCC2
cell-free assay,competition with immobilised ligand,1 µM,88%,Cc1nccc(COC(=O)N2C[C@@H]3[C@@H](CNC(=O)c4ccc5[nH]nnc5c4)[C@@H]3C2)n1
binding,,1 µM,78%,CN(c1nccc(-c2cnn3ncccc23)n1)C1CC1
cell-free assay,competition with immobilised ligand,1 µM,100%,C[C@@H](c1cccc(C#N)c1)n1cc(Cl)cc(C(N)=O)c1=N
binding,competition with immobilised ligand,1 µM,94%,COc1cnc(Nc2cccc(S(N)(=O)=O)c2)nc1N1CCN(c2ccccc2)C(=O)C1
binding,competition with immobilised ligand,1 µM,100%,c1ccc(N2CCN(Cc3nc4ccccc4[nH]3)CC2)nc1
binding,,1 µM,97%,N[C@H]1CCN(c2nccc(-c3cnn4ncccc34)n2)C1
cell-free assay,competition with immobilised ligand,0.1 µM,100%,C[C@H](c1ccnc(Nc2nc3ccc(-c4cc(N(C)C)ncn4)cc3[nH]2)c1)N1CCN(C(=O)CC(F)(F)F)CC1
cell-free assay,competition with immobilised ligand,5 µM,92%,COc1ncc2cc3ccccc3nc2c1C#N
cell-free assay,competition with immobilised ligand,1 µM,100%,C[C@H](c1ccc(F)cc1)N(Cc1cccc(C(=O)O)c1)C(=O)c1cnc2ccccc2c1
binding,competition with immobilised ligand,1 µM,38%,O=C(NCCCN1CCOCC1)c1ccc(Nc2nccc(-c3cc4ccccc4s3)n2)cc1
